APJ antag = APJ receptor antagonism; AID 2521; 330,000 tested, 0.32% active; inhibition, % at 20 µM; CHO-K1 APJ beta-arrestin complementation, luminescence;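 active = inhibition above about 40% at 20 µM, limit read from the data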;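 note: cells challenged with 10 nM apelin-13 agonist together with compound; plate controls were apelin-13 plus DMSO wells for no effect and DMSO wells lacking apelin-13 for full effect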
Target sequence (P35414 whole entry, looked up): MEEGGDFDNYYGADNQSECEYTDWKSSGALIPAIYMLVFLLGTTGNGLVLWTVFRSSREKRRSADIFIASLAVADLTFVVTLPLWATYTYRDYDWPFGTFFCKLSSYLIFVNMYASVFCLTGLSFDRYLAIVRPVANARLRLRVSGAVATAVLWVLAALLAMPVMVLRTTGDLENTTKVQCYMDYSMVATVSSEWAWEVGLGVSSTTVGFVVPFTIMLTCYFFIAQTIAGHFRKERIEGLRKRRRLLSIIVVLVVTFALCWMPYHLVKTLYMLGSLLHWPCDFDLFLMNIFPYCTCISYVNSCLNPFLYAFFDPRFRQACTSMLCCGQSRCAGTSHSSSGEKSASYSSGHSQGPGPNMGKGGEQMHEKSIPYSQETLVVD
APJ ag = APJ receptor agonism | P35414 | CHO-K1 APJ PathHunter beta-arrestin, luminescence; 0% DMSO wells, 100% apelin | activation, % at 20 µM | 330,000 tested, 0.11% active;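 active = activation more than six SD over the plate average, tested at 20 µM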;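 note: 0% = DMSO alone and 100% = apelin-13 at 10 nM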
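Assay system: CHO-K1 APJ beta-arrestin complementation cell line / Compound: single test compound dose, 20 µM final, 1% DMSO / Times: overnight seeding, 90 min compound at 25 °C, 1 h detection / Technique: beta-gal luminescence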
CCR6 antag = blocks CCL20-driven beta-arrestin recruitment at human CCR6; P51684; CHO-K1 CCR6 PathHunter beta-arrestin, luminescence, CCL20-stimulated; inhibition, % at 20 µM; 340,000 tested, 0.49% active; AID 493098;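 active = compounds whose inhibition of the agonist-driven luminescence signal at 20 µM reaches about 50%, limit read from the data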;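 note: cells stimulated with CCL20 at 14 nM final; plate controls were DMSO with CCL20 for no effect and DMSO without agonist for full effect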
EBI2 block = EBI2 (human) antagonism; AID 651636; P32249; 360,000 tested, 0.81% active; EBI2 beta-arrestin recruitment, luminescence, 7a,25-OHC stimulated; inhibition, % at 5 µM; in the data active = inhibition above about 38%;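 note: enzyme fragment complementation signal reports receptor beta-arrestin coupling in cells; 0% = agonist plus DMSO wells and 100% = wells without agonist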
CXCR6 inh = blocks human CXCR6 beta-arrestin recruitment; O00574; inhibition, % at 20 µM; 360,000 tested, 0.36% active; AID 602244; CHO-K1 PathHunter CXCR6 beta-arrestin, luminescence; in the data active = inhibition above about 34%, passing the limit was not always enough;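 note: antagonist mode with CXCL16 agonist at 10 nM final; 0% = 10 nM CXCL16 with DMSO and 100% = unstimulated wells without agonist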
APJ ag conf = confirmation of human APJ apelin receptor agonists | activation, % at 20 µM | CHO-K1 APJ PathHunter beta-arrestin, luminescence | 310 tested, 10% active | shares compounds with APJ ag;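 active = activation above 40%, taking the highest of four retests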;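 note: plate controls were DMSO wells for no effect and apelin-13 at 10 nM for full effect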
* = called active by the depositor; · = no result shown. The list is not random: actives were taken first. Their share in the collection is about 1.5%.

SMILES	APJ antag	APJ ag	CCR6 antag	EBI2 block	CXCR6 inh	APJ ag conf
CCOC(=O)CSc1nc2ccc(Nc3nc(N4CCOCC4)nc(N4CCOCC4)n3)cc2s1	-36	19*	-50	-7	-14	31
CC(C)(C)OC(=O)NCCCCCc1cn([C@@H](CO)C(=O)NCCCCCCCCCCC(=O)N2CCN(C(=O)OC(C)(C)C)CC2)nn1	-78	45*	-17	-47	-11	52*
CS(=O)(=O)c1ccc2nc(NC(=O)Nc3cccc(Cl)c3)sc2c1	-20	28*	7	-6	6	16
Cc1noc(C)c1S(=O)(=O)N1CCN(S(=O)(=O)c2ccccc2C#N)CC1	13	0	12	1	-9	·
CCCCNc1c(-c2ccc(OC)c(Sc3ccc(OC)cc3)c2)nc2ccccn12	-157	37*	-28	-75	-15	23
O=C(NC1CCCCC1)c1cc2ccccc2cc1O	-54	13*	-7	-8	-9	12
COC(=O)c1cnc(Oc2ccc(NC(=O)NC(=O)c3ccccc3Cl)cc2)cc1C(F)(F)F	-15	20*	7	-18	-7	17
N/C(=N\OC(=O)c1cccc(Br)c1)c1ccccn1	-158	34*	-37	-39	-22	11
CC(C)(C)c1ccc(/C=C/C(=O)N2CCOCC2)cc1	-10	-3	7	-9	3	·
CC1(C(=O)Nc2ccc3[nH]ncc3c2)CCN1C(=O)C/C=C/c1ccccc1 (configuration not stated)	·	·	·	21	-1	·
COC(=O)Cn1cc(/C=C(/C#N)C(=O)N2CCOCC2)c2ccccc21	-5	12*	0	-11	5	6
O=C(Nc1ccncc1)c1cc2ccccc2cc1O	-213	47*	-32	-35	-40	33
CCc1ccc(S(=O)(=O)/N=C2\C=C(Nc3cccc(C(=O)O)c3)C(=O)c3ccccc32)cc1	1	-2	45	-2	18	·
Cc1cc(C)nc(N/N=C/c2ccccc2OCc2ccc(Br)cc2)n1	8	-1	-1	-6	3	·
CC(=NNc1nc2ccccc2o1)c1cc2ccccc2cn1	·	·	-16	1	-6	·
N/C(=N\OC(=O)c1ccoc1)c1ccc(Br)cc1	-163	43*	-35	-5	-13	24
COc1ccccc1N(C(=O)c1ccco1)C(C(=O)NC1CCCC1)c1ccc(N2CCOCC2)cc1 (configuration not stated)	16	-2	2	-15	2	·
O=[N+]([O-])c1cc(-c2nc3nc4ccccc4nc3n2CCc2ccccc2)cc([N+](=O)[O-])c1	-49	17*	13	-6	-6	10
COc1cc(NC(=O)c2ccccc2)ccc1NC(=O)c1cc2ccccc2o1	3	17*	-5	-10	-1	1
CCCCc1cc(O)c(CCCC)c(O)c1	-25	13*	12	2	-17	21
CC1=C/C(=N\OS(=O)(=O)c2ccccc2)C(C)=CC1=O	-10	109*	43	-4	24	86*
CC(=O)Nc1ccc(S(=O)(=O)N(C)CC(=O)OC(C)C(=O)N(C)Cc2ccccc2)cc1 (configuration not stated)	-9	-2	-8	5	-12	·
CCOc1cc2[nH]c(=S)n(CCCN3CCOCC3)c(=O)c2cc1OCC	1	17*	-1	8	-1	24
Nc1nnc(SCC(=O)NC2CCCCCC2)s1	17	-5	11	-22	5	·
CCCCCCc1cc2cc(-c3nnc(-c4cc(OC)c(OC)c(OC)c4)o3)c(=O)oc2cc1O	-87	16*	-88	·	·	54*
SMILES	APJ antag	APJ ag	CCR6 antag	EBI2 block	CXCR6 inh	APJ ag conf
O=C(O)c1ccc(-c2ccc(Cl)cc2Cl)o1	-13	-3	-4	-5	4	·
CN(C)C(=O)c1cccc(-c2cnc3c(NC=O)cc(-c4ccccc4N(C)C)cn23)c1	·	·	·	-4	-11	·
Cc1ccc(S(=O)(=O)Nc2nc(-c3ccccc3)cs2)cc1	8	30*	11	4	10	55*
CN(C)CC(CCC(CN(C)C)C(=O)c1ccccc1)C(=O)c1ccccc1 (configuration not stated)	·	·	98*	47*	76*	·
O=C(c1ccc(Cl)cc1)C1CCN(C(=O)c2ccccc2)CC1	-10	0	3	21	-3	·
CC(=O)Nc1ccc(NCC(=O)c2ccccc2)cc1	11	0	28	-15	51*	·
CCCCCNC(=O)CCCCn1c(=O)[nH]c2cc(OCC)c(OCC)cc2c1=O	5	2	5	-5	-3	·
O=C(COc1ccc2ccccc2c1Br)N1CCCCC1	-25	3	5	15	-1	·
COc1ccc(C/C(N)=N/OC(=O)c2cccc([N+](=O)[O-])c2)cc1	-56	18*	-3	-14	-19	19
CCOc1cc2[nH]c(=S)n(CCN3CCCCC3CC)c(=O)c2cc1OCC (configuration not stated)	4	78*	3	22	3	39
Nc1cccc(Oc2ccc3c(c2)C(=O)NC3=O)c1	4	-2	-8	-4	4	·
Cc1noc(C)c1CSCC(=O)N(C)CC(=O)Nc1ccc(Cl)c(C(F)(F)F)c1	7	12	8	-28	-2	·
Cc1cc(C)n2nc(SCC(=O)Nc3c(C)nn(-c4ccccc4)c3C)nc2n1	3	39*	2	2	3	29
Cc1csc2nc(COC(=O)c3ccc(Cl)c([N+](=O)[O-])c3)cc(=O)n12	-3	30*	19	9	24	10
COc1ccc(CNS(=O)(=O)c2ccc(-c3ccc(=O)[nH]n3)s2)cc1OC	-7	2	4	0	-10	·
CCN1C(c2ccccc2)=C(c2ccccc2)S/C1=C\C=C1/SC(=S)N(C)C1=O	-90	115*	-31	-14	0	292*
CC1(OC(=O)C2CCCC2)C(=O)C=C2C=C(c3ccsc3)N(C3CCCC3)C=C2C1=O (configuration not stated)	-77	104*	11	-19	-2	12
O=C(NC(c1ccc(Cl)cc1)c1cc(Cl)c2cccnc2c1O)c1cccnc1 (configuration not stated)	·	·	35	65*	12	·
CCOc1ccc(Oc2ccccc2NC(=O)CN2C(=O)NC3(CCCC3)C2=O)cc1	6	-5	1	7	2	·
CCCCn1nnc(NC(=S)NC(=O)c2cccs2)n1	11	-6	45	-1	29	·
Nc1ncnc2c1ncn2[C@@H]1O[C@H](CNCC#Cc2ccccc2)[C@@H](O)[C@H]1O	-5	0	-8	-6	-3	·
